Measurements as given in ChEMBL document CHEMBL2086336, “Small molecule suppression of carbapenem resistance in NDM-1 producing Klebsiella pneumoniae” (ACS Med Chem Lett, 2012).
Activity calls are given as the source filed them.

Key:
[1] = system: Klebsiella pneumoniae; experiment: Antibacterial activity against Klebsiella pneumoniae BAA 2146 expressing NDM-1 after 16 hrs by broth microdilution technique; assay type: functional; details: BAA 2146, 16 h
Procedure, shortened: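 MIC of the 2-AI compound alone, determined by modified broth microdilution in cation-adjusted Mueller Hinton broth (CAMHB).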

[2] = system: Klebsiella pneumoniae; experiment: Potentiation of meropenem antibacterial activity against Klebsiella pneumoniae BAA 2146 expressing NDM-1 assessed as reduction in meropenem MIC at 50 uM after 16 hrs by broth microdilution technique; assay type: functional, organism-based
Procedure, shortened: (§1)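 Modified broth microdilution: imipenem or meropenem MIC measured in CAMHB supplemented with a fixed concentration of the 2-AI compound. Fold reduction is taken against the carbapenem MIC without compound.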

[3] = system: Klebsiella pneumoniae; experiment: Potentiation of imipenem antibacterial activity against Klebsiella pneumoniae BAA 2146 expressing NDM-1 assessed as reduction in imipenem MIC at 50 uM after 16 hrs by broth microdilution technique; assay type: functional; procedure, shortened: as §1
[4] = system: Klebsiella pneumoniae; experiment: Potentiation of meropenem antibacterial activity against Klebsiella pneumoniae BAA 2146 expressing NDM-1 assessed as reduction in meropenem MIC at 30 uM after 16 hrs by broth microdilution technique; assay type: functional; procedure, shortened: as §1
[5] = Hemolytic activity against defibrinated sheep blood after 1 hr by UV-spectrophotometry; assay type: ADME, tissue-based, Ovis aries; details: read-out: HD50
Procedure, shortened: (§2)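 Hemolysis was tested on mechanically defibrinated sheep blood. Lysis is expressed relative to a positive control. HD₅₀ is the concentration lysing 50% of cells versus that control.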

[6] = system: Klebsiella pneumoniae; experiment: Potentiation of imipenem antibacterial activity against Klebsiella pneumoniae BAA 2146 expressing NDM-1 assessed as reduction in imipenem MIC at 30 uM after 16 hrs by broth microdilution technique; assay type: functional; procedure, shortened: as §1
[7] = system: Klebsiella pneumoniae; experiment: Potentiation of imipenem antibacterial activity against Klebsiella pneumoniae BAA 2146 expressing NDM-1 assessed as reduction in imipenem MIC at 40 uM after 16 hrs by broth microdilution technique; assay type: functional
[8] = Hemolytic activity against defibrinated sheep blood at 30 uM after 1 hr by UV-spectrophotometry relative to control; assay type: ADME, tissue-based, Ovis aries; details: read-out: Activity; procedure, shortened: as §2
[9] = system: Klebsiella pneumoniae; experiment: Potentiation of cefotaxime antibacterial activity against Klebsiella pneumoniae ATCC 700603 expressing extended spectrum beta-lactamase assessed as reduction in cefotaxime MIC at 30 uM after 16 hrs by broth microdilution technique; assay type: functional
Procedure, shortened: (§3)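 Modified broth microdilution in cation-adjusted Mueller Hinton broth. The adjuvant's own MIC is measured first in CAMHB. Antibiotic MICs (imipenem/meropenem, or cefotaxime for the ESBL strain) are then determined in CAMHB supplemented with the 2-aminoimidazole at a fixed concentration of ≤30% of its own MIC. Reduction is reported as fold change versus the antibiotic MIC without adjuvant.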

[10] = system: Klebsiella pneumoniae; experiment: Antibacterial activity against Klebsiella pneumoniae BAA 2146 expressing NDM-1 assessed as reduction in CFU at 30 uM after 16 hrs relative to control; assay type: functional, organism-based
Procedure, shortened: (§4)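 Time-kill: cultures grown in CAMHB with imipenem (2–32 μg/mL) with or without 30 μM compound. Bacteria were plated at time points up to 16 h and viable CFU enumerated. Log reduction in CFU/mL is relative to untreated control; ≥2 log₁₀ drop versus antibiotic alone counted as synergy.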

[11] = system: Klebsiella pneumoniae; experiment: Potentiation of imipenem antibacterial activity against Klebsiella pneumoniae BAA 1705 expressing KPC-2 assessed as reduction in imipenem MIC at 30 uM after 16 hrs by broth microdilution technique; assay type: functional; procedure, shortened: as §3
[12] = system: Klebsiella pneumoniae; experiment: Antibacterial activity against Klebsiella pneumoniae BAA 2146 expressing NDM-1 assessed as intact to permeabilized cell membrane ratio at 30 uM after 1 hr by SYTO9/PI-based fluorimetry relative to control; assay type: functional
Procedure, shortened: (§5)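 Membrane damage was measured by Baclight assay after 1 h exposure of the NDM-1 strain to compound. The intact/permeabilized membrane ratio is expressed as % of DMSO-only treated control bacteria.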

[13] = system: Klebsiella pneumoniae; experiment: Potentiation of imipenem antibacterial activity against Klebsiella pneumoniae BAA 2146 expressing NDM-1 assessed as increase in log reduction in CFU of imipenem at 30 uM at 4 to 16 hrs relative to control; assay type: functional, organism-based; procedure, shortened: as §4
[14] = system: Klebsiella pneumoniae; experiment: Potentiation of imipenem antibacterial activity against Klebsiella pneumoniae BAA 2146 expressing NDM-1 assessed as decreased regrowth at 30 uM at 4 to 16 hrs relative to control; assay type: functional, organism-based
Procedure, shortened: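 Time-kill: K. pneumoniae BAA-2146 (NDM-1) grown in CAMHB with imipenem (2, 8 or 32 μg/mL in figure; 16 and 4 μg/mL also reported) with or without additive at 30 μM. Viable CFU counted by plating at time points up to 16 h; log reduction in CFU/mL versus untreated control. Synergy defined as ≥2 log10 CFU decrease versus antibiotic alone.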

[15] = system: Klebsiella pneumoniae; experiment: Antibacterial activity against Klebsiella pneumoniae BAA 2146 expressing NDM-1 assessed as intact to permeabilized cell membrane ratio at 50 uM after 1 hr by SYTO9/PI-based fluorimetry relative to control; assay type: functional; procedure, shortened: as §5
[16] = system: Klebsiella pneumoniae; experiment: Potentiation of carbapenem antibacterial activity against Klebsiella pneumoniae BAA 2146 expressing NDM-1 assessed as reduction in carbapenem MIC at 50 uM after 16 hrs by broth microdilution technique; assay type: functional; procedure, shortened: as §3

CCCCc1ccc(-c2c[nH]c(N)n2)cc1.Cl
MIC [1]: 200 µM

CCCCCc1ccc(-c2c[nH]c(N)n2)cc1.Cl
MIC [1]: 100 µM

CCCCCCc1ccc(-c2nc(N)[nH]c2-c2ccccc2)cc1.Cl
Activity [2]: inactive
Activity [3]: inactive
MIC [1]: > 200 µM

CCCCCCc1ccc(-c2c[nH]c(N)n2)cc1.Cl
fold change (FC) [4]: 16
HC50 at 1 h [5]: > 500 µM
fold change (FC) [6]: 16
fold change (FC) [7]: 64
hemolysis at 1 h, 30 µM [8]: 2.5%
fold change (FC) [9]: 8
Activity [10]: inactive
fold change (FC) [11]: 16
fold change (FC) [3]: 256
MIC [1]: 100 µM
Activity [12]: 8.5%
Activity [13]: Active
Activity [14]: Active

CCCCCCc1ccc(-c2nc(N)[nH]c2CC(C)C)cc1.Cl
Activity [2]: inactive
Activity [3]: inactive
MIC [1]: 200 µM

CCCCCCc1ccc(-c2nc(N)[nH]c2Cc2ccccc2)cc1.Cl
Activity [2]: inactive
Activity [3]: inactive
MIC [1]: > 200 µM

CC(C)(C)c1ccc(-c2c[nH]c(N)n2)cc1.Cl
MIC [1]: 200 µM

CCCCCCc1ccc(-c2nc(N)[nH]c2CCC)cc1.Cl
MIC [1]: 100 µM

CCCCCCc1ccc(-c2nc(N)[nH]c2-c2ccc3ccccc3c2)cc1.Cl
Activity [2]: inactive
Activity [3]: inactive
MIC [1]: > 200 µM

CCCCCCCc1ccc(-c2c[nH]c(N)n2)cc1.Cl
Activity [15]: 21.2%
fold change (FC) [16]: 2
MIC [1]: 200 µM

CCCCCCc1ccc(-c2nc(N)[nH]c2CCCCCC)cc1.Cl
fold change (FC) [4]: 2
Activity ([6]; 50 uM, in the assay text read “at 50 uM” for “at 30 uM”): inactive
MIC [1]: > 200 µM
Activity [12]: 8.13%

Cl.Nc1nc(-c2ccc(-c3ccccc3)cc2)c[nH]1
MIC [1]: > 200 µM

CCCCCCc1ccc(-c2nc(N)[nH]c2C)cc1.Cl
fold change (FC) [4]: 8
fold change (FC) [6]: 8
MIC [1]: 100 µM
